{"data": "Experimental data pooled from the literature", "effect on": "cell growth or viability", "note": "Each line is one published result; the experiments were not run side by side."}
{"Structure (SMILES)": "COc1cccc2c1cc1c3c(cc4c(c32)OCO4)C(=O)N1C", "cell line": "MOLT-3", "assay": "XTT", "setting": "75 h", "IC50 [nM]": 50300}
{"Structure (SMILES)": "CC(C)c1cccc(C(C)C)c1N=C1C(=O)Nc2ccccc21", "cell line": "L02", "assay": "MTT", "setting": "48 h", "IC50 [nM]": 31600}
{"Structure (SMILES)": "O=C(NO)c1ccc(Cn2cnc3c(Nc4cccc([N+](=O)[O-])c4)ncnc32)cc1", "cell line": "NALM-6", "assay": "MTT", "setting": "72 h", "IC50 [nM]": 1900}
{"Structure (SMILES)": "C=C[C@]1(C)C=C2CC[C@H]3C(C)(C)CCC[C@]3(C)[C@H]2CC1", "cell line": "MOLT-3", "assay": "XTT", "setting": "75 h", "IC50 [nM]": 125000}
{"Structure (SMILES)": "O=C(NO)c1ccc(Cn2cnc3c(Nc4ccc(F)c(Cl)c4)ncnc32)cc1", "cell line": "NALM-6", "assay": "MTT", "setting": "72 h", "IC50 [nM]": 2020}
{"Structure (SMILES)": "COc1cc(N=C2C(=O)Nc3ccccc32)cc(OC)c1", "cell line": "L02", "assay": "MTT", "setting": "48 h", "IC50 [nM]": "> 100000"}
{"Structure (SMILES)": "Cc1ncsc1-c1ccc(CNC(=O)[C@@H]2C[C@@H](O)CN2C(=O)[C@@H](NC(=O)C2(F)CC2)C(C)(C)C)c(OCCOc2ccc(CN3CCN(c4cc(-c5ccccc5O)nnc4N)CC3)cc2)c1", "cell line": "NCI-H1944", "assay": "ATP luminescence", "setting": "7 days", "IC50 [nM]": 168}
{"Structure (SMILES)": "O=C1C(=Nc2ccc(Cl)cc2)c2ccccc2N1Cc1ccc(Br)cc1", "cell line": "L02", "assay": "MTT", "setting": "48 h", "IC50 [nM]": "> 100000"}
{"Structure (SMILES)": "CN(C)C(=O)c1cc2cnc(Nc3ccc(-c4ccc5c(=O)cc(N6CCOCC6)oc5c4)cc3)nc2n1C1CCCC1", "cell line": "Hs68", "assay": "ATP luminescence", "setting": "72 h", "IC50 [nM]": 1150}
{"Structure (SMILES)": "C(=N\\Nc1cc(N/N=C/c2cccc3cccnc23)ncn1)/c1cccc2cccnc12", "cell line": "L02", "assay": "MTT", "setting": "48 h", "IC50 [nM]": 31600}
{"Structure (SMILES)": "Cc1cc(Nc2ncnc3ccc(NC4=NC(C)(C)CO4)cc23)ccc1Oc1ccn2ncnc2c1", "cell line": "HCC1419", "assay": "ATP luminescence", "IC50 [nM]": 30.2}
{"Structure (SMILES)": "O=C(NO)c1ccc(Cn2cnc3c(Nc4ccc(Cl)cc4)ncnc32)cc1", "cell line": "NALM-6", "assay": "MTT", "setting": "72 h", "IC50 [nM]": 410}
{"Structure (SMILES)": "Cc1cccc(N=C2C(=O)N(Cc3ccc(Br)cc3)c3ccccc32)c1", "cell line": "L02", "assay": "MTT", "setting": "48 h", "IC50 [nM]": 26000}
{"Structure (SMILES)": "CC(C)(C)c1cnc(CSc2cnc(NC(=O)C3CCN(C(=O)CCCCCCCN4Cc5cc6c(cc5C4)C(=O)N(C4CCC(=O)NC4=O)C6=O)CC3)s2)o1 (stereo not drawn)", "cell line": "REH", "assay": "MTT", "IC50 [nM]": 6.6}
{"Structure (SMILES)": "CCc1ccc(N=C2C(=O)N(Cc3ccccc3)c3ccccc32)cc1", "cell line": "L02", "assay": "MTT", "setting": "48 h", "IC50 [nM]": 86700}
{"Structure (SMILES)": "CN1C(=O)C(=O)c2cc3c(c4c2c1cc1ccccc14)OCO3", "cell line": "MOLT-3", "assay": "XTT", "setting": "75 h", "IC50 [nM]": 20400}
{"Structure (SMILES)": "COc1cccc2c1C(=O)c1c(O)c3c(c(O)c1C2=O)C[C@@](O)(C(=O)CO)C[C@@H]3O[C@H]1C[C@H](N)[C@H](O)[C@H](C)O1", "cell line": "CAL-51", "assay": "ATP luminescence", "setting": "72 h", "IC50 [nM]": 120}
{"Structure (SMILES)": "C=CCN1C(=O)C(=Nc2cccc(C)c2)c2ccccc21", "cell line": "L02", "assay": "MTT", "setting": "48 h", "IC50 [nM]": 14100}
{"Structure (SMILES)": "COC[C@H](NC(=O)c1ccn(S(C)(=O)=O)c1)C(=O)Nc1nc(-c2cccc(N3C[C@@H](C)O[C@@H](C)C3)n2)cs1", "cell line": "NCI-H1944", "assay": "ATP luminescence", "setting": "7 days", "IC50 [nM]": 45.1}
{"Structure (SMILES)": "COc1c(Cl)cccc1Nc1c(-c2ccncc2OC[C@@H]2COCCO2)[nH]c2c1C(=O)NCC2", "cell line": "HCC1419", "assay": "ATP luminescence", "IC50 [nM]": 6.4}
{"Structure (SMILES)": "O=C(NO)c1ccc(Cn2cnc3c(Nc4ccc(Br)cc4F)ncnc32)cc1", "cell line": "NALM-6", "assay": "MTT", "setting": "72 h", "IC50 [nM]": 2120}
{"Structure (SMILES)": "O=C1C(=Nc2ccccc2I)c2ccccc2N1Cc1cccc(Cl)c1", "cell line": "L02", "assay": "MTT", "setting": "48 h", "IC50 [nM]": 19100}
{"Structure (SMILES)": "C(=N\\Nc1cc(N/N=C/c2cccc3cccnc23)nc(-c2ccccc2)n1)/c1cccc2cccnc12", "cell line": "L02", "assay": "MTT", "setting": "48 h", "IC50 [nM]": "> 100000"}
{"Structure (SMILES)": "COc1cc([C@@H]2c3cc4c(cc3[C@@H](O[C@@H]3O[C@@H]5CO[C@@H](C)O[C@H]5[C@H](O)[C@H]3O)[C@H]3COC(=O)[C@H]23)OCO4)cc(OC)c1O", "cell line": "MOLT-3", "assay": "XTT", "IC50 [nM]": 61}
